Data set [1] is described as follows: Drug localization in late endosomes/lysosomes of mouse Rh-Dextran-labelled HT22 cells at 7.5 uM after 2.5 hrs using fluorescent-labelled peptide by confocal microscopic analysis. Type of data set: ADME, subcellular, Late endosome/lysosome. The conditions noted are these: ht-22, 2.5 h.
A short description of data set [2]: Drug localization in nucleus of mouse HT22 cells assessed as punctate formation after 3 hrs by DAPI staining based fluorescence microscopic analysis. Type of data set: ADME, subcellular. To be noted: ht-22, 3 h. The method in brief:
(§1)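 Rhodamine-labelled peptide (3.5 μM) was given for 3 h at 37 °C. Cells were washed with DMEM and PBS, fixed in 4% PFA for 20 min, nuclei stained with DAPI, and imaged by epifluorescence with 40× air or 60× oil objectives.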

Data set [3] in a line: Drug localization in cytosol of human HeLa cells assessed as punctate formation after 3 hrs by DAPI staining based fluorescence microscopic analysis. The format is ADME, subcellular. The procedure, abridged: as §1
Data set [4] can be described thus: Drug localization in nucleus of HEK293 cells assessed as punctate formation after 3 hrs by DAPI staining based fluorescence microscopic analysis. To be noted: human, hek293, 3 h. The format is ADME, subcellular. The procedure, abridged: as §1
Data set [5] in a line: Drug uptake in mouse HT22 cells at 3.5 uM up to 3 hrs by DAPI staining based fluorescence microscopic analysis. Type of data set: ADME, cell-based. The conditions noted are these: ht-22, 3 h. The procedure, abridged: (§2)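 HT-22 cells were incubated with 3.5 μM rhodamine-labelled peptide for 30 min, 3 h, 6 h and 24 h at 37 °C, then fixed in 4% PFA with DAPI nuclear stain. Per-cell fluorescence was taken as integrated density after background correction.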

Data set [6] can be described thus: Drug uptake in mouse HT22 cells at 3.5 uM after 6 to 24 hrs by DAPI staining based fluorescence microscopic analysis. The format is ADME, cell-based. The conditions noted are these: ht-22, 3.5 µM. The procedure, abridged:
as §2

A short description of data set [7]: Drug localization in cytosol of mouse HT22 cells assessed as punctate formation after 3 hrs by DAPI staining based fluorescence microscopic analysis. Type of data set: ADME, subcellular, HT-22. The method in brief: as §1
A short description of data set [8]: Drug localization in cytosol of HEK293 cells assessed as punctate formation after 3 hrs by DAPI staining based fluorescence microscopic analysis. To be noted: human. Type of data set: ADME, subcellular. The procedure, abridged: as §1
The nature of data set [9]: Drug localization in nucleus of human HeLa cells assessed as punctate formation after 3 hrs by DAPI staining based fluorescence microscopic analysis. Type of data set: ADME, subcellular. The method in brief:
as §1

The next data set concerns HeLa. In words: Cytotoxicity against human HeLa cells after 24 hrs by MTT assay. The format is functional. The method in brief:
(§3)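 Cells grown at 37 °C with 5% CO2 and treated at about 50–70% confluence in serum-free medium for 24 h. Viability read by MTT and expressed as a percentage of untreated cells. Run in triplicate in at least three independent trials, reported as mean ± standard deviation.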
A general note: Formazan colour is commonly taken as a measure of viable cells.

The subject of a further data set is MDA-MB-231. In words: Cytotoxicity against human MDA-MB-231 cells after 24 hrs by MTT assay. The format is functional. To be noted: for EC50: MDA-MB-231, 24 h, read-out: ED50 (the source's name). The method in brief: (§4)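 Per well of a 48-well plate, 1.5 × 10^4 cells were seeded in medium with 10% FBS and grown for at least 24 h, then treated at about 50–60% confluence for 24 h. MTT was added for the final 3 h at 37 °C in the dark. Formazan was dissolved in DMSO and read at 595 nm, as % of untreated cells. Triplicate wells, at least three independent trials.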

A short description of data set [10]: Drug localization in cytosol of mouse Rh-Dextran-labelled HT22 cells at 7.5 uM after 2.5 hrs using fluorescent-labelled peptide by confocal microscopic analysis. The format is ADME, subcellular, HT-22.
For data set [11], the system named is HT-22. Kind of data set: Cytotoxicity against mouse HT22 cells after 24 hrs in presence of lysosomal protease inhibitor bafilomycin A1 by MTT assay. Type of data set: functional, cell-based.
Another data set deals with MCF-10A. Kind of data set: Cytotoxicity against human MCF10A cells after 24 hrs by MTT assay. The format is cell-based. The procedure, abridged: as §4
In data set [12] the test system is HT-22. Kind of data set: Aggregation property of the compound in mouse HT22 cells assessed as intracellular amyloid formation at 15 uM after 1 hr by thioflavin S/DAPI staining based fluorescence microscopic analysis. Type of data set: ADME, cell-based. The conditions noted are these: ht-22, 1 h. The method in brief: (§5)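 Cells treated with vehicle or 15 μM peptide for 1 h, fixed in 4% PFA for 20 min, stained with 0.005% (w/v) ThS in water for 10 min, washed three times with absolute ethanol, counterstained with DAPI, and imaged by epifluorescence microscopy.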

For the next data set, the system named is HEK293. In words: Cytotoxicity against HEK293 cells after 24 hrs by MTT assay. Type of data set: cell-based. To be noted: human, hek293, 24 h. The method in brief:
as §3

In data set [13] the test system is HT-22. Kind of data set: Induction of cell death in mouse HT22 cells by thioflavin S/DAPI/propidium iodide staining based fluorescence microscopic analysis. The format is functional. The procedure, abridged: (§6)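 Cells were given vehicle or 7.5 μM peptide for 3 h and stained live with 20 μg mL−1 propidium iodide for 10 min. They were then PBS-washed, fixed in 4% PFA, stained with 0.005% ThS for 10 min, ethanol-washed, counterstained with DAPI and imaged by fluorescence microscopy.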

The test system of data set [14] is HT-22. In words: Cytotoxicity against mouse HT22 cells after 24 hrs in presence of lysosomal protease inhibitor ammonium chloride by MTT assay. Type of data set: functional, cell-based.
For data set [15], the system named is HT-22. In words: Cytotoxicity against mouse HT22 cells after 24 hrs in presence of lysosomal protease inhibitor leupeptin by MTT assay. The format is functional, cell-based.
For data set [16], the system named is HT-22. In words: Induction of endosomal/lysosomal membrane permeabilization in mouse HT22 cells at 15 uM measured after 1 hr by acridine orange dye based fluorescence microscopic analysis. Type of data set: functional.
The subject of data set [17] is HT-22. Kind of data set: Induction of cell death in mouse HT22 cells at 7.5 uM after 3 hrs by thioflavin S/DAPI/propidium iodide staining based fluorescence microscopic analysis. Type of data set: functional. The method in brief:
as §6

The test system of data set [18] is HT-22. In words: Aggregation property of the compound in mouse HT22 cells assessed as intracellular amyloid formation by thioflavin S/DAPI staining based fluorescence microscopic analysis. Type of data set: ADME, cell-based. The method in brief:
as §5

The results in this text go back to ChEMBL document CHEMBL4325821, “Novel cell-penetrating-amyloid peptide conjugates preferentially kill cancer cells” (Medchemcomm, 2018).

Activity calls are given as the source filed them. The rule behind the calls is not given here. Starred links: 1 amine or outer side, 2 acyl side, 3 side chain; linkers in the order of their positions; H or OH if unused. Residues, ends and D or L forms follow the SMILES beside them. *: point of attachment. Piperazinyl(4-RhodamineB) = CCN(CC)c1ccc2c(-c3ccccc3C(=O)N3CCN(*)CC3)c3ccc(=[N+](CC)CC)cc-3oc2c1; Suc = O=C(CCC(=O)[*:2])[*:1]

Consider `CC[C@H](C)[C@H](NC(=O)[C@H](CCC(N)=O)NC(=O)[C@@H](NC(=O)CCC(=O)N1CCN(C(=O)c2ccccc2-c2c3ccc(=[N+](CC)CC)cc-3oc3cc(N(CC)CC)ccc23)CC1)C(C)C)C(=O)N[C@H](C(=O)N[C@@H](Cc1ccc(O)cc1)C(=O)N[C@@H](CCCCN)C(=O)N[C@@H](CCCNC(=N)N)C(=O)N[C@@H](CCCNC(=N)N)C(=O)N[C@@H](CCCNC(=N)N)C(=O)N[C@@H](CCCNC(=N)N)C(=O)N[C@@H](CCCNC(=N)N)C(=O)N[C@@H](CCCNC(=N)N)C(=O)N[C@@H](CCCNC(=N)N)C(=O)N[C@@H](CCCNC(=N)N)C(=O)N[C@@H](CCCNC(=N)N)C(N)=O)C(C)C.[Cl-]` ({Piperazinyl(4-RhodamineB)-Suc}-VQIVYKRRRRRRRRR-NH2), for which the Drug uptake result in [1] is recorded as “Active”; in data set [2], “Active”; in data set [3], “Active”; in data set [4], “Active”; in [5], “Active”; in [6], “Not Active”. For the same compound, the Drug uptake entry in data set [7], in [8] and in data set [9] was “Active” throughout.
In the case of Ac-VQIVYKRRRRRRRRR-NH2, the result in the data set with HeLa, in the data set with HT-22 [13] and with HT-22 [16] was Active. Besides, in the data set with MDA-MB-231, the EC50 was 5 µM. Further, the Drug uptake result in data set [10] was “Active”. Also, the outcome in the data set on HT-22 [11], in the data set on HT-22 [14] and with HT-22 [15] was inactive. Besides, the Activity entry was “Non-Toxic” in the data set with MCF-10A, “Active” in the data set with HT-22 [12] and “Non-Toxic” in the data set on HEK293.
Turning to Ac-LAVLFLRRRRRRRRR-NH2, the EC50 in the data set with HeLa (read-out: ED50 (the source's name)) stood at 3 µM; with MDA-MB-231 it was 20 µM. In addition, the result in the data set with HT-22 [11], in the data set on HT-22 [17], with HT-22 [14] and in the data set with HT-22 [15] was Active. Moreover, the Activity entry with MCF-10A is listed as “Non-Toxic”; with HT-22 [18] it was “Active”.
Regarding Ac-VQIVKKRRRRRRRRR-NH2, in the data set with HeLa, the outcome was Active. Moreover, in the data set on HT-22 [12], the Activity entry is on record as “Not Active”.
For Ac-VQIVYK-NH2, in the data set on HeLa, the result was Active. Moreover, the result in the data set on MDA-MB-231 was inactive. In addition, the Activity entry was “Non-Toxic” in the data set with MCF-10A and “Not Active” with HT-22 [12].
Ac-LAVLFL-NH2: in the data set with HeLa, the result was Active.
